Experimental data collected from several papers.
Compare with care: the assays were run in different laboratories.
Target: G protein-coupled receptor kinase 4 (GRK4, Homo sapiens, UniProt P32298)

SMILES | test | conditions | measurement | result
CN1CCN(C(=O)c2ccc(NC(=O)Nc3ccc(N(C)c4ccnc(Nc5ccc(CS(C)(=O)=O)cc5)n4)cc3)cc2)CC1 | binding | 1 µM | remaining binding | 4.5%
C[C@]1(O)CCCN(c2nc(Nc3ccc(S(=O)(=O)N[C@H]4CC[C@H](CN5CCN(c6ccc(C7CCC(=O)NC7=O)cc6F)CC5)CC4)cc3F)ncc2C(F)(F)F)C1 (stereo partly drawn) | binding, competition with immobilised ligand | 1 µM | remaining binding | 87%
C1=C/COCc2cc(ccc2OCCN2CCCC2)Nc2nccc(n2)-c2cccc(c2)COC/1 | binding | 0.1 µM | remaining binding | 13%
Cc1ccc(NC(=O)c2ccnc(C(F)(F)F)c2)cc1-c1cc(OCCO)nc(N2CCOCC2)c1 | binding | 1 µM | remaining binding | 99%
CCCCC(=O)Nc1ccc(-c2ccc3ncn(CCC)c(=O)c3c2)cn1 | binding, competition with immobilised ligand | 0.5 µM | remaining binding | 93%
C=CC(=O)N1CCC([C@@H]2CCNc3c(C(N)=O)c(-c4ccc(Oc5ccccc5)cc4)nn32)CC1 | enzyme activity, inhibitor | 1 µM | inhibition | 8%
CC(C)S(=O)(=O)c1ccc2nccc(Nc3ccc4sc(C5CCCC5)nc4c3)c2c1 | enzyme activity, inhibitor | 1 µM | activity vs control | 112%
C=CC(=O)N1CCC[C@@H](n2nc(-c3ccc(Oc4ccccc4)cc3)c3c(N)ncnc32)C1 | enzyme activity, inhibitor | 1 µM | inhibition | 3%
CNS(=O)(=O)c1ccc(Nc2ncc(C(F)(F)F)c(N3CCC[C@](C)(O)C3)n2)c(C)c1 | binding, competition with immobilised ligand | 1 µM | remaining binding | 100%
